According to ChEMBL document CHEMBL1128473, “[(Biaryloxy)alkyl]isoxazoles: picornavirus inhibitors” (J Med Chem, 1995):
Converted amounts (≈) assume the structure as drawn.

Columns and labels:
Assay type in all cases: functional
Human rhinovirus sp. [1] = assay: Concentration inhibiting 50% of the serotypes tested to 50% of the viral concentration of untreated controls following 72 hr of exposure
In short: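 Tissue culture infectious dose (TCID50) assay against a panel of 10 human rhinovirus serotypes. For each serotype, the viral concentration was compared with untreated controls after 72 h of compound exposure. MIC50 is the compound concentration at which half of the serotypes tested are reduced to 50% of the untreated-control viral concentration.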

Human rhinovirus sp. [2] = assay: Minimum inhibitory concentration on HRV serotype 19
Human rhinovirus sp. [3] = assay: Minimum inhibitory concentration on HRV serotype 39
Human rhinovirus sp. [4] = assay: Minimum inhibitory concentration on HRV serotype 32
Human rhinovirus sp. [5] = assay: Minimum inhibitory concentration on HRV serotype 89
In short: (§1)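 Tested in a tissue culture infectious dose (TCID50) assay with 72 h compound exposure. Activity is read as the concentration that holds virus to 50% of the titer of untreated controls.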

Human rhinovirus sp. [6] = assay: Minimum inhibitory concentration on HRV serotype 63
Human rhinovirus sp. [7] = assay: Minimum inhibitory concentration on HRV serotype 92; in short: as §1
Human rhinovirus sp. [8] = assay: Minimum inhibitory concentration on HRV serotype 22
Human rhinovirus sp. [9] = assay: Minimum inhibitory concentration on HRV serotype 1B
Human rhinovirus sp. [10] = assay: Minimum inhibitory concentration on HRV serotype 51
Human rhinovirus sp. [11] = assay: Minimum inhibitory concentration on HRV serotype 78; in short: as §1
Human rhinovirus sp. [12] = assay: Minimum inhibitory concentration on HRV serotype 84; in short: as §1
Human rhinovirus sp. [13] = assay: Minimum inhibitory concentration on HRV serotype 16
Human rhinovirus sp. [14] = assay: Minimum inhibitory concentration on HRV serotype 64
Human rhinovirus sp. [15] = assay: Minimum inhibitory concentration on HRV serotype 96; in short: as §1
Human rhinovirus sp. [16] = assay: Minimum inhibitory concentration on HRV serotype 81; in short: as §1
Human rhinovirus sp. [17] = assay: Minimum inhibitory concentration on HRV serotype 24
Human rhinovirus sp. [18] = assay: Minimum inhibitory concentration on HRV serotype 15
Human rhinovirus sp. [19] = assay: Minimum inhibitory concentration on HRV serotype 34
Human rhinovirus sp. [20] = assay: Minimum inhibitory concentration on HRV serotype 49
Human rhinovirus sp. [21] = assay: Minimum inhibitory concentration on HRV serotype 9; in short: as §1
Human rhinovirus sp. [22] = assay: Minimum inhibitory concentration on HRV serotype 33
Human rhinovirus sp. [23] = assay: Minimum inhibitory concentration on HRV serotype 66
Human rhinovirus sp. [24] = assay: Minimum inhibitory concentration on HRV serotype 30
Human rhinovirus sp. [25] = assay: Minimum inhibitory concentration on HRV serotype 79; in short: as §1
Human rhinovirus sp. [26] = assay: Minimum inhibitory concentration on HRV serotype 36
Human rhinovirus sp. [27] = assay: Minimum inhibitory concentration on HRV serotype 43
Human rhinovirus sp. [28] = assay: Minimum inhibitory concentration on HRV serotype 47
Human rhinovirus sp. [29] = assay: Minimum inhibitory concentration on HRV serotype 29
Human rhinovirus sp. [30] = assay: Minimum inhibitory concentration on HRV serotype 82; in short: as §1
Human rhinovirus sp. [31] = assay: Minimum inhibitory concentration on HRV serotype 11
Human rhinovirus sp. [32] = assay: Minimum inhibitory concentration on HRV serotype 28
Human rhinovirus sp. [33] = assay: Minimum inhibitory concentration on HRV serotype 38
Human rhinovirus sp. [34] = assay: Minimum inhibitory concentration on HRV serotype 7
Human rhinovirus sp. [35] = assay: Minimum inhibitory concentration on HRV serotype 85; in short: as §1
Human rhinovirus sp. [36] = assay: Minimum inhibitory concentration on HRV serotype 73
Human rhinovirus sp. [37] = assay: Minimum inhibitory concentration on HRV serotype 58
Human rhinovirus sp. [38] = assay: Minimum inhibitory concentration on HRV serotype 62
Human rhinovirus sp. [39] = assay: Minimum inhibitory concentration on HRV serotype 35
Human rhinovirus sp. [40] = assay: Minimum inhibitory concentration on HRV serotype 56
Human rhinovirus sp. [41] = assay: Minimum inhibitory concentration on HRV serotype 1A
Human rhinovirus sp. [42] = assay: Minimum inhibitory concentration on HRV serotype 46
Human rhinovirus sp. [43] = assay: Minimum inhibitory concentration on HRV serotype T39; in short: as §1
Human rhinovirus sp. [44] = assay: Minimum inhibitory concentration on HRV serotype 53
Human rhinovirus sp. [45] = assay: Minimum inhibitory concentration on HRV serotype 55
Human rhinovirus sp. [46] = assay: Minimum inhibitory concentration on HRV serotype 50
Human rhinovirus sp. [47] = assay: Minimum inhibitory concentration on HRV serotype 76; in short: as §1
Human rhinovirus sp. [48] = assay: Minimum inhibitory concentration on HRV serotype 68
Human rhinovirus sp. [49] = assay: Minimum inhibitory concentration on HRV serotype 40
Human rhinovirus sp. [50] = assay: Minimum inhibitory concentration on HRV serotype 75
Human rhinovirus sp. [51] = assay: Minimum inhibitory concentration on HRV serotype 57
Human rhinovirus sp. [52] = assay: Minimum inhibitory concentration on HRV serotype 80; in short: as §1
Human rhinovirus sp. [53] = assay: Minimum inhibitory concentration on HRV serotype 100
Human rhinovirus sp. [54] = assay: Minimum inhibitory concentration on HRV serotype 20
Human rhinovirus sp. [55] = assay: Minimum inhibitory concentration on HRV serotype 67
Human rhinovirus sp. [56] = assay: Minimum inhibitory concentration on HRV serotype 25
Human rhinovirus sp. [57] = assay: Minimum inhibitory concentration on HRV serotype 83; in short: as §1
Human rhinovirus sp. [58] = assay: Minimum inhibitory concentration on HRV serotype 44
Human rhinovirus sp. [59] = assay: Minimum inhibitory concentration on HRV serotype 21
Human rhinovirus sp. [60] = assay: Minimum inhibitory concentration on HRV serotype 23
Human rhinovirus sp. [61] = assay: Minimum inhibitory concentration on HRV serotype 71
Human rhinovirus sp. [62] = assay: Minimum inhibitory concentration on HRV serotype 61
Human rhinovirus sp. [63] = assay: Minimum inhibitory concentration on HRV serotype 90; in short: as §1
Human rhinovirus sp. [64] = assay: Minimum inhibitory concentration on HRV serotype 2
Human rhinovirus sp. [65] = assay: Minimum inhibitory concentration on HRV serotype 88; in short: as §1

Structure (SMILES): COc1cccc(-c2cc(C)c(OCCCc3cc(C)no3)c(C)c2)c1
- MIC50 (Human rhinovirus sp. [1]): 0.23 µM (≈ 0.0808 µg/mL)

Structure (SMILES): Cc1cc(CCCOc2c(C)cc(-c3cccc(Cl)c3)cc2C)on1
- MIC50 (Human rhinovirus sp. [1]): 0.27 µM (≈ 0.0961 µg/mL)

Structure (SMILES): Cc1cc(CCCOc2c(C)cc(-c3cccc(O)c3)cc2C)on1
- MIC50 (Human rhinovirus sp. [1]): 0.44 µM (≈ 0.148 µg/mL)

Structure (SMILES): Cc1cc(CCCOc2c(C)cc(-c3cccc([N+](=O)[O-])c3)cc2C)on1
- MIC50 (Human rhinovirus sp. [1]): 0.35 µM (≈ 0.128 µg/mL)

Structure (SMILES): Cc1cc(CCCOc2c(C)cc(-c3ccc(F)cc3)cc2C)on1
- MIC (Human rhinovirus sp. [2]): 0.03 µg/mL (≈ 0.0884 µM)
- MIC (Human rhinovirus sp. [3]): 0.078 µg/mL (≈ 0.23 µM)
- MIC (Human rhinovirus sp. [4]): 0.098 µg/mL (≈ 0.289 µM)
- MIC (Human rhinovirus sp. [5]): 0.012 µg/mL (≈ 0.0354 µM)
- MIC (Human rhinovirus sp. [6]): 0.139 µg/mL (≈ 0.41 µM)
- MIC (Human rhinovirus sp. [7]): 0.014 µg/mL (≈ 0.0412 µM)
- MIC (Human rhinovirus sp. [8]): 0.02 µg/mL (≈ 0.0589 µM)
- MIC (Human rhinovirus sp. [9]): 0.024 µg/mL (≈ 0.0707 µM)
- MIC (Human rhinovirus sp. [10]): 0.009 µg/mL (≈ 0.0265 µM)
- MIC (Human rhinovirus sp. [11]): 0.018 µg/mL (≈ 0.053 µM)
- MIC (Human rhinovirus sp. [12]): 0.042 µg/mL (≈ 0.124 µM)
- MIC (Human rhinovirus sp. [13]): 0.058 µg/mL (≈ 0.171 µM)
- MIC (Human rhinovirus sp. [14]): 0.07 µg/mL (≈ 0.206 µM)
- MIC (Human rhinovirus sp. [15]): 0.031 µg/mL (≈ 0.0913 µM)
- MIC (Human rhinovirus sp. [16]): 0.125 µg/mL (≈ 0.368 µM)
- MIC (Human rhinovirus sp. [17]): 0.036 µg/mL (≈ 0.106 µM)
- MIC (Human rhinovirus sp. [18]): 0.492 µg/mL (≈ 1.45 µM)
- MIC (Human rhinovirus sp. [19]): 0.02 µg/mL (≈ 0.0589 µM)
- MIC (Human rhinovirus sp. [20]): 0.037 µg/mL (≈ 0.109 µM)
- MIC (Human rhinovirus sp. [21]): 0.08 µg/mL (≈ 0.236 µM)
- MIC (Human rhinovirus sp. [22]): 0.019 µg/mL (≈ 0.056 µM)
- MIC (Human rhinovirus sp. [23]): 0.161 µg/mL (≈ 0.474 µM)
- MIC (Human rhinovirus sp. [24]): 0.028 µg/mL (≈ 0.0825 µM)
- MIC (Human rhinovirus sp. [25]): 0.056 µg/mL (≈ 0.165 µM)
- MIC (Human rhinovirus sp. [26]): 0.009 µg/mL (≈ 0.0265 µM)
- MIC (Human rhinovirus sp. [27]): 0.072 µg/mL (≈ 0.212 µM)
- MIC (Human rhinovirus sp. [28]): 0.021 µg/mL (≈ 0.0619 µM)
- MIC (Human rhinovirus sp. [29]): 0.03 µg/mL (≈ 0.0884 µM)
- MIC (Human rhinovirus sp. [30]): 0.187 µg/mL (≈ 0.551 µM)
- MIC (Human rhinovirus sp. [31]): 0.007 µg/mL (≈ 0.0206 µM)
- MIC (Human rhinovirus sp. [32]): 0.14 µg/mL (≈ 0.412 µM)
- MIC (Human rhinovirus sp. [33]): 0.015 µg/mL (≈ 0.0442 µM)
- MIC (Human rhinovirus sp. [34]): 0.006 µg/mL (≈ 0.0177 µM)
- MIC (Human rhinovirus sp. [35]): 0.02 µg/mL (≈ 0.0589 µM)
- MIC (Human rhinovirus sp. [36]): 0.049 µg/mL (≈ 0.144 µM)
- MIC (Human rhinovirus sp. [37]): 0.013 µg/mL (≈ 0.0383 µM)
- MIC (Human rhinovirus sp. [38]): 0.154 µg/mL (≈ 0.454 µM)
- MIC (Human rhinovirus sp. [39]): 0.021 µg/mL (≈ 0.0619 µM)
- MIC (Human rhinovirus sp. [40]): 0.038 µg/mL (≈ 0.112 µM)
- MIC (Human rhinovirus sp. [41]): 0.155 µg/mL (≈ 0.457 µM)
- MIC (Human rhinovirus sp. [42]): 0.058 µg/mL (≈ 0.171 µM)
- MIC (Human rhinovirus sp. [43]): 0.035 µg/mL (≈ 0.103 µM)
- MIC (Human rhinovirus sp. [44]): 0.889 µg/mL (≈ 2.62 µM)
- MIC (Human rhinovirus sp. [45]): 0.003 µg/mL (≈ 0.00884 µM)
- MIC (Human rhinovirus sp. [46]): 0.04 µg/mL (≈ 0.118 µM)
- MIC (Human rhinovirus sp. [47]): 0.009 µg/mL (≈ 0.0265 µM)
- MIC (Human rhinovirus sp. [48]): 0.009 µg/mL (≈ 0.0265 µM)
- MIC50 (Human rhinovirus sp. [1]): 0.11 µM (≈ 0.0373 µg/mL)
- MIC (Human rhinovirus sp. [49]): 0.033 µg/mL (≈ 0.0972 µM)
- MIC (Human rhinovirus sp. [50]): 0.037 µg/mL (≈ 0.109 µM)
- MIC (Human rhinovirus sp. [51]): 0.024 µg/mL (≈ 0.0707 µM)
- MIC (Human rhinovirus sp. [52]): 0.031 µg/mL (≈ 0.0913 µM)
- MIC (Human rhinovirus sp. [53]): 0.12 µg/mL (≈ 0.354 µM)
- MIC (Human rhinovirus sp. [54]): 0.019 µg/mL (≈ 0.056 µM)
- MIC (Human rhinovirus sp. [55]): 0.118 µg/mL (≈ 0.348 µM)
- MIC (Human rhinovirus sp. [56]): 0.077 µg/mL (≈ 0.227 µM)
- MIC (Human rhinovirus sp. [57]): 0.004 µg/mL (≈ 0.0118 µM)
- MIC (Human rhinovirus sp. [58]): 0.033 µg/mL (≈ 0.0972 µM)
- MIC (Human rhinovirus sp. [59]): 0.009 µg/mL (≈ 0.0265 µM)
- MIC (Human rhinovirus sp. [60]): 0.046 µg/mL (≈ 0.136 µM)
- MIC (Human rhinovirus sp. [61]): 0.025 µg/mL (≈ 0.0737 µM)
- MIC (Human rhinovirus sp. [62]): 0.024 µg/mL (≈ 0.0707 µM)
- MIC (Human rhinovirus sp. [63]): 0.024 µg/mL (≈ 0.0707 µM)
- MIC (Human rhinovirus sp. [64]): 0.009 µg/mL (≈ 0.0265 µM)
- MIC (Human rhinovirus sp. [65]): 0.006 µg/mL (≈ 0.0177 µM)

Structure (SMILES): Cc1cc(CCCOc2c(C)cc(-c3cccc(CO)c3)cc2C)on1
- MIC50 (Human rhinovirus sp. [1]): 0.23 µM (≈ 0.0808 µg/mL)

Structure (SMILES): Cc1cc(CCCOc2c(C)cc(-c3ccc(C(F)(F)F)cc3)cc2C)on1
- MIC50 (Human rhinovirus sp. [1]): 1.7 µM (≈ 0.662 µg/mL)

Structure (SMILES): Cc1cc(CCCOc2c(C)cc(-c3ccc(N(C)C)cc3)cc2C)on1
- MIC50 (Human rhinovirus sp. [1]): 0.66 µM (≈ 0.241 µg/mL)

Structure (SMILES): COc1ccc(-c2cc(C)c(OCCCc3cc(C)no3)c(C)c2)cc1
- MIC50 (Human rhinovirus sp. [1]): 0.28 µM (≈ 0.0984 µg/mL)

Structure (SMILES): Cc1cc(CCCOc2c(C)cc(-c3ccc(O)cc3)cc2C)on1
- MIC50 (Human rhinovirus sp. [1]): 0.77 µM (≈ 0.26 µg/mL)
